# ChEMBL document CHEMBL2434961, “Development of 3-phenyl-4,5,6,7-tetrahydro-1H-pyrazolo[4,3-c]pyridine derivatives as novel Mycobacterium tuberculosis pantothenate synthetase inhibitors” (Eur J Med Chem, 2013)
# Experiments:
# [1] = Cytotoxicity against mouse RAW264.7 cells assessed as inhibition of cell viability at 50 uM after 72 hrs by MTT assay relative to control; type: cell-based; conditions: read-out: INH
# In short: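 RAW 264.7 mouse macrophage cells exposed to compound at 50 µM for 72 h. Viability assessed by cellular conversion of MTT to formazan.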
# [2] = test system: Mycobacterium tuberculosis; test: Antibacterial activity against Mycobacterium tuberculosis H37Rv ATCC 27294 assessed as growth inhibition after 28 days by agar dilution method; type: functional; conditions: H37Rv ATCC 27294, 672 h
# In short: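 Two-fold serial dilutions incorporated into Middlebrook 7H11 agar with OADC, final 50 to 0.78 µg/mL. Inoculum of 1 mg/mL (wet weight) in 0.05% Tween 80 saline, diluted 10⁻² to ~10⁷ cfu/mL. 5 µL spotted per tube, incubated at 37 °C for 28 days. MIC is the lowest concentration giving complete growth inhibition.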
# [3] = molecular target: T1, Pantothenate synthetase (Mycobacterium tuberculosis) (UniProt P9WIL5); test: Inhibition of Mycobacterium tuberculosis pantothenate synthetase cloned in Escherichia coli BL21 (DE3) using ATP, beta-alanine, pantoic acid as substrate assessed as NAD+ production at 100 uM measured every 12 secs for 120 secs by spectrophotometric analysis relative to control
# T1 sequence (whole entry): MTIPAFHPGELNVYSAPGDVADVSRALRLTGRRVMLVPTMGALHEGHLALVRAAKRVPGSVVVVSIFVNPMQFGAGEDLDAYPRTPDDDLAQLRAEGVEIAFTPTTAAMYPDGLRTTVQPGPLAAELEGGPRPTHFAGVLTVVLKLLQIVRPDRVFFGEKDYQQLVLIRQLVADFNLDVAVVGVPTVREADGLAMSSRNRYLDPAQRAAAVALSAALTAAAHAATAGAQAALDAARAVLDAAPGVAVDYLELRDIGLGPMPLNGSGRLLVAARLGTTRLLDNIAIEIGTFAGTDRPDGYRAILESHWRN
# In short: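 Coupled assay linking AMP from β-alanine plus pantoate condensation to NADH oxidation via myokinase, pyruvate kinase and lactate dehydrogenase. Mix held NADH, pantoic acid, β-alanine, ATP, phosphoenolpyruvate and MgCl₂ in buffer; compound (100 µM) added; reaction started with PS. A340 read every 12 s for 120 s. % inhibition = 100 × (1 − (compound rate − background)/(full rate − background)).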
# Pantothenate synthetase [4] = molecular target: T2, Pantothenate synthetase (Mycobacterium tuberculosis, UniProt P9WIL5); test: Inhibition of Mycobacterium tuberculosis pantothenate synthetase cloned in Escherichia coli BL21 (DE3) using ATP, beta-alanine, pantoic acid as substrate assessed as NAD+ production measured every 12 secs for 120 secs by spectrophotometric analysis
# T2 sequence (P9WIL5 whole entry): T1 sequence (whole entry)
# In short: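 Same AMP-coupled NADH/A340 PS assay (NADH, pantoic acid, β-alanine, ATP, PEP, MgCl₂, myokinase, pyruvate kinase, LDH; reaction started with enzyme; read every 12 s for 120 s). IC₅₀ determined for compounds exceeding 60% inhibition at 100 µM, using rate-based % inhibition corrected for background.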
# Pantothenate synthetase [5] = molecular target: T2, Pantothenate synthetase; test: Binding affinity to Mycobacterium tuberculosis pantothenate synthetase
Structure (SMILES),"cytotoxicity at 72 h, 50 µM [1] [%]",MIC [2] [µM],inhibition [3] [%],IC50 (Pantothenate synthetase [4]) [µM],Kd (Pantothenate synthetase [5]) [µM]
COc1ccc(NC(=O)N2CCc3c(c(-c4ccccc4)nn3C(=O)C3CCCCC3)C2)cc1,52.5,109,38.7,,
O=C(Nc1cccc2ccccc12)N1CCc2c(c(-c3ccccc3)nn2C(=O)C2CCCCC2)C1,4.1,52.2,50.9,,
O=C(c1ccccc1)n1nc(-c2ccccc2)c2c1CCN(C(=S)Nc1ccc(F)cc1)C2,0.5,110,43.5,,
O=C(Nc1ccc(Cl)cc1)N1CCc2c(c(-c3ccccc3)nn2C(=O)c2ccccc2)C1,4.9,109,40.2,,
O=C(NCc1ccccc1)N1CCc2c(c(-c3ccccc3)nn2C(=O)c2ccccc2)C1,0.7,114,46.2,,
O=C(Nc1cccc2ccccc12)N1CCc2c(c(-c3ccccc3)nn2C(=O)c2ccccc2)C1,4.7,48.8,89.8,38.2,
CC(=O)c1ccc(S(=O)(=O)N2CCc3c(c(-c4ccccc4)nn3C(=O)C3CCCCC3)C2)cc1,11.5,50.8,39.2,,
CC(C)NC(=O)N1CCc2c(c(-c3ccccc3)nn2C(=O)c2ccccc2)C1,10.6,129,40.9,,
Cc1ccc(NC(=S)N2CCc3c(c(-c4ccccc4)nn3C(=O)c3ccccc3)C2)cc1,0,> 110,23.9,,
O=C(C1CCCCC1)n1nc(-c2ccccc2)c2c1CCN(C(=S)Nc1ccc(Cl)cc1)C2,51.1,109,56.3,,
O=C(C1CCCCC1)n1nc(-c2ccccc2)c2c1CCN(C(=S)Nc1ccc(F)cc1)C2,58.4,105,49.2,,
Cc1ccc(NC(=O)N2CCc3c(c(-c4ccccc4)nn3C(=O)C3CCCCC3)C2)cc1,15.1,56.5,40.8,,
O=C(C1CCCCC1)n1nc(-c2ccccc2)c2c1CCN(C(=S)Nc1ccc([N+](=O)[O-])cc1)C2,0,53.5,47.3,,
CC[C@@H](CO)NCCN[C@@H](CC)CO [ETHAMBUTOL],,15.3,0,,
COc1ccc(NC(=S)N2CCc3c(c(-c4ccccc4)nn3C(=O)C3CCCCC3)C2)cc1,9.5,102,50.6,,
O=C(c1ccccc1)n1nc(-c2ccccc2)c2c1CCN(S(=O)(=O)c1ccc(F)cc1)C2,0,54.2,77,38.6,
O=C(C1CCCCC1)n1nc(-c2ccccc2)c2c1CCN(S(=O)(=O)c1cccs1)C2,8.1,54.9,52,,
Cc1ccc(S(=O)(=O)N2CCc3c(c(-c4ccccc4)nn3C(=O)c3ccccc3)C2)cc1,0,109,9,,
O=C(Nc1ccc(Br)cc1)N1CCc2c(c(-c3ccccc3)nn2C(=O)c2ccccc2)C1,42,99.7,60.6,82.1,
Cc1ccc(NC(=O)N2CCc3c(c(-c4ccccc4)nn3C(=O)c3ccccc3)C2)cc1,57.1,114,49.4,,
Cc1ccc2c(c1)C=C(C(=O)NS(=O)(=O)c1cc3ccccc3o1)C2CC(=O)O (configuration not stated),,,,,1.8
O=C(C1CCCCC1)n1nc(-c2ccccc2)c2c1CCN(C(=S)NCc1ccccc1)C2,20.6,108,51.4,,

Structure (SMILES),"cytotoxicity at 72 h, 50 µM [1] [%]",MIC [2] [µM],inhibition [3] [%],IC50 (Pantothenate synthetase [4]) [µM],Kd (Pantothenate synthetase [5]) [µM]
O=C(Nc1ccc([N+](=O)[O-])cc1)N1CCc2c(c(-c3ccccc3)nn2C(=O)c2ccccc2)C1,0,26.7,95.7,21.8,
COc1ccc(NC(=S)N2CCc3c(c(-c4ccccc4)nn3C(=O)c3ccccc3)C2)cc1,0,107,10.2,,
CC(=O)c1ccc(NC(=O)N2CCc3c(c(-c4ccccc4)nn3C(=O)c3ccccc3)C2)cc1,12.8,> 108,43.7,,
CCOc1ccc(NC(=O)N2CCc3c(c(-c4ccccc4)nn3C(=O)C3CCCCC3)C2)cc1,4.9,106,48.5,,
O=C(c1ccccc1)n1nc(-c2ccccc2)c2c1CCN(S(=O)(=O)c1ccc([N+](=O)[O-])cc1)C2,18.6,25.6,39.7,,
O=C(Nc1ccc(Cl)cc1)N1CCc2c(c(-c3ccccc3)nn2C(=O)C2CCCCC2)C1,4,108,54.7,,
O=C(NCc1ccccc1)N1CCc2c(c(-c3ccccc3)nn2C(=O)C2CCCCC2)C1,35.7,54.5,49.1,,
Cc1ccc(NC(=S)N2CCc3c(c(-c4ccccc4)nn3C(=O)C3CCCCC3)C2)cc1,27.8,51.1,50.5,,
Cc1ccc(S(=O)(=O)N2CCc3c(c(-c4ccccc4)nn3C(=O)C3CCCCC3)C2)cc1,0,53.9,41.6,,
C=CCNC(=S)N1CCc2c(c(-c3ccccc3)nn2C(=O)c2ccccc2)C1,6,> 124,41.7,,
CC(=O)c1ccc(NC(=O)N2CCc3c(c(-c4ccccc4)nn3C(=O)C3CCCCC3)C2)cc1,22.5,108,51.4,,
O=C(Nc1ccc([N+](=O)[O-])cc1)N1CCc2c(c(-c3ccccc3)nn2C(=O)C2CCCCC2)C1,14.9,52.8,50.8,,
CCOc1ccc(NC(=O)N2CCc3c(c(-c4ccccc4)nn3C(=O)c3ccccc3)C2)cc1,0,> 107,47.2,,
O=C(c1ccccc1)n1nc(-c2ccccc2)c2c1CCN(S(=O)(=O)c1cccs1)C2,6.8,55.6,48.7,,
CC(=O)c1ccc(S(=O)(=O)N2CCc3c(c(-c4ccccc4)nn3C(=O)c3ccccc3)C2)cc1,5.3,51.5,78.5,39.1,
O=C(c1ccccc1)n1nc(-c2ccccc2)c2c1CCN(C(=S)Nc1ccc(Cl)cc1)C2,0,106,37.7,,
NNC(=O)c1ccncc1 [ISONIAZID],,0.72,0,,
CC(C)(C)OC(=O)N1CCc2[nH]nc(-c3ccccc3)c2C1,,26.7,,21.8,
O=C(Nc1ccc(Br)cc1)N1CCc2c(c(-c3ccccc3)nn2C(=O)C2CCCCC2)C1,0,98.5,50.5,,
O=C(c1ccccc1)n1nc(-c2ccccc2)c2c1CCN(C(=S)NCc1ccccc1)C2,0,110,52.1,,
O=C(C1CCCCC1)n1nc(-c2ccccc2)c2c1CCN(S(=O)(=O)c1ccc(F)cc1)C2,1.4,53.5,46.8,,
O=C(C1CCCCC1)n1nc(-c2ccccc2)c2c1CCN(S(=O)(=O)c1ccc([N+](=O)[O-])cc1)C2,8.3,50.5,50.2,,
